Tests used:
[1] = tested on: Hepatitis C virus; test: Antiviral activity against Hepatitis C virus genotype 1b Con 1 infected in human HuH7 cells at 10 nM after 72 hrs by luciferase assay in presence of 7.5 uM clemizole; type: functional, Hepacivirus hominis, Huh-7
How it was run: (§1)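 Stable Con1 GT1b bicistronic luciferase replicon in Huh-7 cells, 8000 cells/well. Test compound and a marketed DAA or clemizole added alone or together at varied concentrations, 0.5% DMSO final. 72 h at 37°C, then luciferase read with Bright-Glo. Inhibition expressed as % of untreated control, with cytotoxicity run in parallel. CI and DRI derived by the Chou–Talalay median-effect method.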

[2] = tested on: Hepatitis C virus; test: Antiviral activity against Hepatitis C virus genotype 1b Con 1 infected in human HuH7 cells at 20 nM after 72 hrs by luciferase assay in presence of 0.02 nM daclatasvir; type: functional, Hepacivirus hominis, Huh-7; how it was run: as §1
[3] = tested on: Hepatitis C virus; test: Antiviral activity against Hepatitis C virus genotype 1b Con 1 infected in human HuH7 cells at 20 nM after 72 hrs by luciferase assay in presence of 0.16 nM daclatasvir; type: functional, Hepacivirus hominis, Huh-7; how it was run: as §1
[4] = tested on: Hepatitis C virus; test: Antiviral activity against Hepatitis C virus genotype 1b Con 1 infected in human HuH7 cells at 20 nM after 72 hrs by luciferase assay in presence of 17.5 uM clemizole; type: functional, Hepacivirus hominis, Huh-7
How it was run: (§2)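 Huh-7 cells stably carrying a GT1b Con1 bicistronic luciferase replicon, seeded at 8000 cells/well. The test compound and the partner DAA are dosed orthogonally at various concentrations, final 0.5% DMSO, then incubated 72 h at 37°C. Bright-Glo luciferase read-out gives replicon inhibition as % of untreated control. Cytotoxicity is checked in parallel by CellTiter-Fluor. CI and DRI are derived by the Chou–Talalay median-effect method.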

[5] = tested on: Hepatitis C virus; test: Antiviral activity against Hepatitis C virus genotype 1b Con 1 infected in human HuH7 cells at 20 nM after 72 hrs by luciferase assay in presence of 20 uM clemizole; type: functional, Hepacivirus hominis, Huh-7; how it was run: as §2
[6] = tested on: Hepatitis C virus; test: Antiviral activity against Hepatitis C virus genotype 1b Con 1 infected in human HuH7 cells at 40 nM after 72 hrs by luciferase assay in presence of 0.02 nM daclatasvir; type: functional, Hepacivirus hominis, Huh-7; how it was run: as §2
[7] = tested on: Hepatitis C virus; test: Antiviral activity against Hepatitis C virus genotype 1b Con 1 infected in human HuH7 cells at 160 nM after 72 hrs by luciferase assay in presence of 10 uM clemizole; type: functional, Hepacivirus hominis, Huh-7; how it was run: as §1
[8] = tested on: Hepatitis C virus; test: Antiviral activity against Hepatitis C virus genotype 1b Con 1 infected in human HuH7 cells at 40 nM after 72 hrs by luciferase assay in presence of 0.16 nM daclatasvir; type: functional, Hepacivirus hominis, Huh-7; how it was run: as §2
[9] = tested on: Hepatitis C virus; test: Antiviral activity against Hepatitis C virus genotype 1b Con 1 infected in human HuH7 cells at 40 nM after 72 hrs by luciferase assay in presence of 60 nM sofobuvir; type: functional, Hepacivirus hominis, Huh-7; how it was run: as §2
[10] = tested on: Hepatitis C virus; test: Antiviral activity against Hepatitis C virus genotype 1b Con 1 infected in human HuH7 cells at 40 nM after 72 hrs by luciferase assay in presence of 20 uM clemizole; type: functional, Hepacivirus hominis, Huh-7; how it was run: as §2
[11] = tested on: Hepatitis C virus; test: Antiviral activity against Hepatitis C virus genotype 1b Con 1 infected in human HuH7 cells at 80 nM after 72 hrs by luciferase assay in presence of 6 nM simeprevir; type: functional, Hepacivirus hominis, Huh-7; how it was run: as §2
[12] = tested on: Hepatitis C virus; test: Antiviral activity against Hepatitis C virus genotype 1b Con 1 infected in human HuH7 cells at 80 nM after 72 hrs by luciferase assay in presence of 60 nM sofobuvir; type: functional, Hepacivirus hominis, Huh-7; how it was run: as §2
[13] = tested on: Hepatitis C virus; test: Antiviral activity against Hepatitis C virus genotype 1b Con 1 infected in human HuH7 cells at 80 nM after 72 hrs by luciferase assay in presence of 180 nM sofobuvir; type: functional, Hepacivirus hominis, Huh-7; how it was run: as §2
[14] = tested on: Hepatitis C virus; test: Antiviral activity against Hepatitis C virus genotype 1b Con 1 infected in human HuH7 cells at 80 nM after 72 hrs by luciferase assay in presence of 7.5 uM clemizole; type: functional, Hepacivirus hominis, Huh-7
How it was run: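 Con1 GT1b luciferase replicon Huh-7 cells, seeded at 8000 cells/well. The compound was combined orthogonally with clemizole across a range of concentrations (0.5% DMSO final) and incubated for 72 h at 37°C. Bright-Glo luciferase inhibition was expressed as a percentage of the untreated control. Cytotoxicity was run in parallel.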

[15] = tested on: Hepatitis C virus; test: Antiviral activity against Hepatitis C virus genotype 1b Con 1 infected in human HuH7 cells at 80 nM after 72 hrs by luciferase assay in presence of 15 uM clemizole; type: functional, Hepacivirus hominis, Huh-7; how it was run: as §2
[16] = tested on: Hepatitis C virus; test: Antiviral activity against Hepatitis C virus genotype 1b Con 1 infected in human HuH7 cells at 80 nM after 72 hrs by luciferase assay in presence of 17.5 uM clemizole; type: functional, Hepacivirus hominis, Huh-7; how it was run: as §2
[17] = tested on: Hepatitis C virus; test: Antiviral activity against Hepatitis C virus genotype 1b Con1 infected in human HuH7 cells after 72 hrs by luciferase assay; type: functional, cell-based, Hepacivirus hominis; conditions: genotype 1b Con 1, Huh-7, 72 h
How it was run: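 Huh-7 cells stably carrying a genotype 1b Con1 bicistronic luciferase replicon, seeded at 8000 cells/well. Compounds were added at 0.5% DMSO final and incubated at 37°C for 72 h. Read-out was Bright-Glo luciferase, with cell proliferation measured by CellTiter-Fluor. EC50 is the mean of at least two independent runs. Some values are given as percent inhibition at 10 µM.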

[18] = tested on: Hepatitis C virus; test: Antiviral activity against Hepatitis C virus genotype 1b harboring H94R mutation transfected in human HuH7 cells after 72 hrs by luciferase assay; type: functional, cell-based, Hepacivirus hominis; conditions: Huh-7, 72 h
How it was run: (§3)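 Huh-7 cells were transiently electroporated with genotype 1b replicon RNA carrying the specified mutation and plated at 10000 cells/well. Compounds were added at 0.5% DMSO final for 72 h at 37°C. Read-out was Bright-Glo luciferase. EC50 is the mean of two independent runs within 2-fold of each other. A reference drug EC50 was measured alongside each mutant replicon to validate it.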

[19] = tested on: Hepatitis C virus; test: Antiviral activity against Hepatitis C virus genotype 1b harboring P495A NS5B (thumb 1) mutation transfected in human HuH7 cells after 72 hrs by luciferase assay; type: functional, cell-based, Hepacivirus hominis; conditions: Huh-7, 72 h; how it was run: as §3
[20] = tested on: Hepatitis C virus; test: Antiviral activity against Hepatitis C virus genotype 1b Con 1 infected in human HuH7 cells at 2.5 nM after 72 hrs by luciferase assay in presence of 3 nM simeprevir; type: functional, Hepacivirus hominis, Huh-7; how it was run: as §1
[21] = tested on: Hepatitis C virus; test: Antiviral activity against Hepatitis C virus genotype 1b Con 1 infected in human HuH7 cells at 2.5 nM after 72 hrs by luciferase assay in presence of 60 nM sofobuvir; type: functional, Hepacivirus hominis, Huh-7; how it was run: as §1
[22] = tested on: Hepatitis C virus; test: Antiviral activity against Hepatitis C virus genotype 1b Con 1 infected in human HuH7 cells at 2.5 nM after 72 hrs by luciferase assay in presence of 240 nM sofobuvir; type: functional, Hepacivirus hominis, Huh-7; how it was run: as §1
[23] = tested on: Hepatitis C virus; test: Antiviral activity against Hepatitis C virus genotype 1b Con 1 infected in human HuH7 cells at 2.5 nM after 72 hrs by luciferase assay in presence of 7.5 uM clemizole; type: functional, Hepacivirus hominis, Huh-7; how it was run: as §1
[24] = tested on: Hepatitis C virus; test: Antiviral activity against Hepatitis C virus genotype 1b Con 1 infected in human HuH7 cells at 2.5 nM after 72 hrs by luciferase assay in presence of 10 uM clemizole; type: functional, Hepacivirus hominis, Huh-7; how it was run: as §1
[25] = tested on: Hepatitis C virus; test: Antiviral activity against Hepatitis C virus genotype 1b Con 1 infected in human HuH7 cells at 2.5 nM after 72 hrs by luciferase assay in presence of 12.5 uM clemizole; type: functional, Hepacivirus hominis, Huh-7; how it was run: as §1
[26] = tested on: Hepatitis C virus; test: Antiviral activity against Hepatitis C virus genotype 1b Con 1 infected in human HuH7 cells at 2.5 nM after 72 hrs by luciferase assay in presence of 20 uM clemizole; type: functional, Hepacivirus hominis, Huh-7; how it was run: as §1
[27] = tested on: Hepatitis C virus; test: Antiviral activity against Hepatitis C virus genotype 1b Con 1 infected in human HuH7 cells at 5 nM after 72 hrs by luciferase assay in presence of 120 nM sofobuvir; type: functional, Hepacivirus hominis, Huh-7; how it was run: as §2

SMILES: O=C(c1nc2scc(C3CC3)n2c1Cl)N1CCN(C2CCCC2)C(=O)C1
- CI [1]: 0.54
- CI [2]: 0.98
- CI [3]: 0.69
- CI [4]: 1.18
- CI [5]: 1.03
- CI [6]: 0.78
- CI [7]: 1.09
- CI [8]: 0.64
- CI [9]: 0.67
- CI [10]: 1.2
- CI [11]: 0.37
- CI [12]: 0.64
- CI [13]: 0.43
- CI [14]: 0.85
- CI [15]: 1
- CI [16]: 1.11
- EC50 [17]: 16 nM
- EC50 [18]: 3980 nM
- EC50 [19]: 10 nM
- CI [20]: 1.26
- CI [21]: 1.04
- CI [22]: 0.83
- CI [23]: 0.72
- CI [24]: 0.87
- CI [25]: 1.07
- CI [26]: 1.45
- CI [27]: 0.82

From ChEMBL document CHEMBL3425469, “Discovery of imidazo[2,1-b]thiazole HCV NS4B inhibitors exhibiting synergistic effect with other direct-acting antiviral agents” (J Med Chem, 2015)
